# In paper PMC4894821 (ACS chemical biology, 2015):
# Tests used:
# OGG1 [1] = target: T1, OGG1 (Homo sapiens, UniProt O15527); test: Gel-based OGG1 cleavage assay; format: biochemical; conditions: eight concentrations up to 25 μM
# Human NEIL1 = Human NEIL1 (Homo sapiens, UniProt Q96FI4); test: Fluorescence-based NEIL1 activity assay; format: biochemical; conditions: read-out: NEIL1 % activity with 50 μM inhibitor
# Human NTH1 = target: T2, Human NTH1 (Homo sapiens, UniProt P78549); test: Fluorescence-based NTH1 activity assay; format: biochemical; conditions: read-out: NTH1 % activity with 50 μM inhibitor
# T2 sequence (P78549 23-304): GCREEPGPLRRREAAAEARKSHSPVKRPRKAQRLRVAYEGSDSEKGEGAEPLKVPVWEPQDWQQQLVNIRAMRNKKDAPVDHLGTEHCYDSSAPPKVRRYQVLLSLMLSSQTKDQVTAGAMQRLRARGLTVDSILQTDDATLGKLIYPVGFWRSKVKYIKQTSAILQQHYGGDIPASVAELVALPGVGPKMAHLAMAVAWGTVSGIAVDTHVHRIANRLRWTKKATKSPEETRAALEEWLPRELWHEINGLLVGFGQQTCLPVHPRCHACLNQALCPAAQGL
# OGG1 [2] = target: T1, OGG1; test: OGG1 AP lyase activity on AP site-containing substrate; format: biochemical; conditions: 10 μM compound, compared with no inhibitor control
# Summary of the method: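 AP-site substrate made by treating U-containing duplex with Udg, 37 °C, 2 h. OGG1 (62.5 nM stock) mixed with 10 μM compound or buffer, then substrate (50 nM stock) added. Incubated 30 min at 37 °C, quenched with formamide, resolved on 15% polyacrylamide/8 M urea gel. Percent cleavage vs no-inhibitor control; three independent experiments.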
# OGG1 [3] = target: T1, OGG1; test: Sodium cyanoborohydride trapping assay; format: biochemical; conditions: 10 μM inhibitor, 1 mM NaBH3CN
# OGG1 [4] = target: T1, OGG1; test: Gel shift assay; format: binding; conditions: 50 μM inhibitor or ATA, 4 °C
# Summary of the method: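 EMSA on ice with precooled reagents. OGG1 (125 nM stock) pre-incubated 5–10 min with 50 μM inhibitor, ATA or buffer. Added 8-oxo-Gua, AP-site or U-containing fluorescent duplex (50 nM stock), held 5 min. Quenched with cold 30% glycerol; run on 8% native gel with 30% glycerol, 4 °C, 1 h, 75 V. Percent bound vs no-inhibitor control; three independent experiments.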
# AP-containing substrate = test: Protection of AP-containing substrate against NaOH-mediated strand cleavage
# T1 sequence (O15527 whole entry): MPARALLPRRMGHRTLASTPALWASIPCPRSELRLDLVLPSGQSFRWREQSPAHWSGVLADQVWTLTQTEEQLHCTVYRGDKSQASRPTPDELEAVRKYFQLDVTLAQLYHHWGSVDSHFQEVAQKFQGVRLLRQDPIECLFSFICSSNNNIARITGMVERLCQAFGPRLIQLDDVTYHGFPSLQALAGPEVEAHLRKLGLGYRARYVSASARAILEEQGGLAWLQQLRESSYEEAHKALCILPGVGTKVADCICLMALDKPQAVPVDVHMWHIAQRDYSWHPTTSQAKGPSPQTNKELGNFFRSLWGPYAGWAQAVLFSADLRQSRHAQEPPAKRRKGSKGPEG
# Human NEIL1, sequence (Q96FI4 whole entry): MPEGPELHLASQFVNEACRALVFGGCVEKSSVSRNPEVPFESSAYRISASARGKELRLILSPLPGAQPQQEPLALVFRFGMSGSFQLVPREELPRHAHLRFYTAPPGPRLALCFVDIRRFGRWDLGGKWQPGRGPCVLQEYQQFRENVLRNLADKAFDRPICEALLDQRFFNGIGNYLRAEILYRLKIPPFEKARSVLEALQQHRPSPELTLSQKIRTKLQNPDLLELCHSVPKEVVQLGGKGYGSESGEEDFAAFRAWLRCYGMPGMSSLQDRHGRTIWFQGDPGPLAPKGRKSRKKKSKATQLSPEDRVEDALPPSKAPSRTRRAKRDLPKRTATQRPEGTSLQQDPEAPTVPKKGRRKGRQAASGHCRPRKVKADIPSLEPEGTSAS
smiles,measurement,setting,value
"NNC(=O)c1ccncc1 [Isoniazid (INH), isoniazid]",inhibition of OGG1 (gel-based strand cleavage),OGG1 [1],no inhibition
same,activity at 50 µM,Human NEIL1,80.6%
same,activity at 50 µM,Human NTH1,98%
same,OGG1-induced cleavage of an AP site (lyase activity),OGG1 [2],no effect
same,trapping of OGG1 on 8-oxo-Gua- and AP site-containing substrates (Schiff base formation),OGG1 [3],no effect
"O=C(O)C1=CC(=C(c2ccc(O)c(C(=O)O)c2)c2ccc(O)c(C(=O)O)c2)C=CC1=O [aurintricarboxylic acid (ATA), aurintricarboxylic acid]",OGG1 binding to 8-oxo-Gua substrate,OGG1 [4],abrogated
NNc1nncc2ccccc12 [hydralazine],protection against NaOH-mediated (alkaline-induced) strand cleavage,AP-containing substrate,63%
"Cc1cc(C(=O)NNCc2ccccc2)no1 [isocarboxazid (ICD), isocarboxazid]",OGG1-induced cleavage of an AP site (lyase activity),OGG1 [2],no effect
